# According to ChEMBL document CHEMBL1124934, “Synthesis and structure-activity relationships of dynorphin A-(1-8) amide analogues” (J Med Chem, 1990):
# What was measured:
# [1] = molecular target: Delta-type opioid receptor (Mus musculus, UniProt P32300); assay: Evaluated for inhibitory activity against Opioid receptor delta 1 of mouse vas deferens (MVD).; type: tissue-based
# Mu-type opioid receptor [2] = molecular target: T1, Mu-type opioid receptor (Cavia porcellus, UniProt P97266); assay: Evaluated for inhibitory activity against Opioid receptor mu 1 of guinea pig ileum (GPI); type: tissue-based
# T1 sequence (P97266 whole entry): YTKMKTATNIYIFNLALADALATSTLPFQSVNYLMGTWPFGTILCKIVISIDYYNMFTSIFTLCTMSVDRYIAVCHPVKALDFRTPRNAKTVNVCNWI
# Mus musculus [3] = assay: Evaluated for analgesic effect using mouse tail-pinch test after intravenous administration; 2.08-7.27; type: functional
# How it was run: (§1)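 Mice, intravenous dosing, tail-pinch analgesia test. Four doses per compound, each dose tested on at least eight animals, giving ED50 in mg/kg.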
# Mu-type opioid receptor [4] = molecular target: T1, Mu-type opioid receptor; assay: Binding affinities against Opioid receptor mu 1 of guinea pig brain membrane using [3H]DAGO as the radioligand using competition binding assays.
# How it was run: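 μ-site competition binding on crude P2 membranes from male Hartley guinea pig brain (1 g original wet weight/20 mL, 50 mM Tris-HCl pH 7.6) with 5 nM [3H]DAGO and varied competitor, 60 min at 25 °C. GF/B filtration (1% polyethylenimine presoaked), six ice-cold buffer rinses, scintillation counting. Nonspecific binding with 10 μM levallorphan. Mean of five or six determinations ± SEM.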
# Mus musculus [5] = assay: Evaluated for analgesic effect using mouse tail-pinch test after intravenous administration; 1.27-3.29; type: functional; how it was run: as §1
# Mus musculus [6] = assay: Evaluated for analgesic effect using mouse tail-pinch test after intravenous administration; 1.97-5.67; type: functional; how it was run: as §1
# Mus musculus [7] = assay: Evaluated for analgesic effect using mouse tail-pinch test after intravenous administration; type: functional; how it was run: as §1
# Mus musculus [8] = assay: Evaluated for analgesic effect using mouse tail-pinch test after intravenous administration; 0.25-2.26; type: functional; how it was run: as §1
# Sequence of Delta-type opioid receptor (P32300 whole entry): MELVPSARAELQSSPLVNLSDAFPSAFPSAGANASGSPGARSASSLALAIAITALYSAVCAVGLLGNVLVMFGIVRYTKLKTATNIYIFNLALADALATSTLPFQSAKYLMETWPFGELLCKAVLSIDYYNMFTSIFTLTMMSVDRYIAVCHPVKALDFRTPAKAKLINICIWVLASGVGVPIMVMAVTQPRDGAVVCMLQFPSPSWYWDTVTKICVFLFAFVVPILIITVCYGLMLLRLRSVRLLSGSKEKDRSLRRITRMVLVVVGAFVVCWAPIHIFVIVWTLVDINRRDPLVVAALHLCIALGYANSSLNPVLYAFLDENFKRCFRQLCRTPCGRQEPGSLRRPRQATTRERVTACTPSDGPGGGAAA
smiles,measurement,setting,value
CN[C@@H](Cc1ccc(O)cc1)C(=O)NCC(=O)NCC(=O)N[C@@H](Cc1ccccc1)C(=O)N(C)[C@@H](CC(C)C)C(=O)N[C@@H](CCCNC(=N)N)C(=O)N[C@@H](CCCNC(=N)N)C(=O)N[C@H](CC(C)C)C(N)=O,IC50,[1],25.3 nM
same,IC50,Mu-type opioid receptor [2],11.9 nM
CN[C@@H](Cc1ccc(O)cc1)C(=O)NCC(=O)N[C@H](C)C(=O)N[C@@H](Cc1ccccc1)C(=O)N[C@@H](CC(C)C)C(=O)N[C@@H](CCCN=C(N)N)C(=O)N[C@@H](CCCN=C(N)N)C(=O)N[C@@H](CC(C)C)C(N)=O,IC50,[1],210 nM
same,IC50,Mu-type opioid receptor [2],12.7 nM
CN[C@@H](Cc1ccc(O)cc1)C(=O)NCC(=O)NCC(=O)N[C@H](Cc1ccccc1)C(=O)N[C@@H](CC(C)C)C(=O)N[C@@H](CCCNC(=N)N)C(=O)N[C@@H](CCCNC(=N)N)C(=O)N[C@@H](CC(C)C)C(N)=O,ED50,Mus musculus [3],3.89 mg/kg
same,IC50,[1],5.2 nM
same,Ki,Mu-type opioid receptor [4],2.81 nM
CN[C@@H](Cc1ccc(O)cc1)C(=O)NCC(=O)NCC(=O)N[C@@H](Cc1ccccc1)C(=O)N[C@@H](CC(C)C)C(=O)N[C@@H](CCCNC(=N)N)C(=O)N(C)[C@@H](CCCNC(=N)N)C(=O)N[C@H](CC(C)C)C(N)=O,IC50,[1],4.8 nM
same,Ki,Mu-type opioid receptor [4],3.34 nM
same,IC50,Mu-type opioid receptor [2],0.5 nM
CN[C@@H](Cc1ccc(O)cc1)C(=O)NCC(=O)NCC(=O)N[C@H](Cc1ccccc1)C(=O)N[C@@H](CC(C)C)C(=O)N[C@@H](CCCN=C(N)N)C(=O)N(C)[C@@H](CCCN=C(N)N)C(=O)N[C@@H](CC(C)C)C(N)=O,ED50,Mus musculus [5],2.04 mg/kg
CCNC(=O)[C@@H](CC(C)C)NC(=O)[C@H](CCCNC(=N)N)NC(=O)[C@H](CCCNC(=N)N)NC(=O)[C@H](CC(C)C)NC(=O)[C@H](Cc1ccccc1)NC(=O)CNC(=O)CNC(=O)[C@H](Cc1ccc(O)cc1)NC,IC50,[1],4.6 nM
same,IC50,Mu-type opioid receptor [2],0.7 nM
CCNC(=O)[C@H](CC(C)C)NC(=O)[C@H](CCCN=C(N)N)NC(=O)[C@H](CCCN=C(N)N)NC(=O)[C@H](CC(C)C)NC(=O)[C@@H](Cc1ccccc1)NC(=O)CNC(=O)CNC(=O)[C@H](Cc1ccc(O)cc1)NC,ED50,Mus musculus [6],3.34 mg/kg
CN[C@@H](Cc1ccc(O)cc1)C(=O)NCC(=O)NCC(=O)N[C@H](Cc1ccccc1)C(=O)N[C@H](CC(C)C)C(=O)N[C@@H](CCCNC(=N)N)C(=O)N[C@@H](CCCNC(=N)N)C(=O)N[C@@H](CC(C)C)C(N)=O,IC50,[1],> 1740 nM
same,IC50,Mu-type opioid receptor [2],82 nM
same,ED50,Mus musculus [7],> 6 mg/kg
CN[C@@H](Cc1ccc(O)cc1)C(=O)NCC(=O)NCC(=O)N[C@@H](Cc1ccccc1)C(=O)N[C@H](C)C(=O)N[C@@H](CCCNC(=N)N)C(=O)N[C@@H](CCCNC(=N)N)C(=O)N[C@H](CC(C)C)C(N)=O,IC50,[1],9800 nM
same,IC50,Mu-type opioid receptor [2],6000 nM
CN[C@@H](Cc1ccc(O)cc1)C(=O)NCC(=O)NCC(=O)N[C@H](Cc1ccccc1)C(=O)N[C@H](C)C(=O)N[C@@H](CCCN=C(N)N)C(=O)N[C@@H](CCCN=C(N)N)C(=O)N[C@@H](CC(C)C)C(N)=O,ED50,Mus musculus [7],> 20 mg/kg
CN[C@@H](Cc1ccc(O)cc1)C(=O)NCC(=O)NNC(=O)N[C@@H](Cc1ccccc1)C(=O)N[C@@H](CC(C)C)C(=O)N[C@@H](CCCNC(=N)N)C(=O)N[C@@H](CCCNC(=N)N)C(=O)N[C@H](CC(C)C)C(N)=O,IC50,[1],62.4 nM
same,IC50,Mu-type opioid receptor [2],18.6 nM
CN[C@@H](Cc1ccc(O)cc1)C(=O)NCC(=O)NCC(=O)N[C@@H](Cc1ccccc1)C(=O)N[C@@H](CC(C)C)C(=O)N[C@@H](CCCN=C(N)N)C(=O)N[C@@H](CCCN=C(N)N)C(=O)N[C@@H](CC(C)C)C(N)=O,IC50,Mu-type opioid receptor [2],> 3000 nM
CN[C@@H](Cc1ccc(O)cc1)C(=O)NCC(=O)NCC(=O)N[C@@H](Cc1ccccc1)C(=O)N[C@@H](CC(C)C)C(=O)N[C@@H](CCCCN=C(N)N)C(=O)N[C@@H](CCCN=C(N)N)C(=O)N[C@H](CC(C)C)C(N)=O [listing 1 of 2 here],IC50,[1],12 nM
same,IC50,Mu-type opioid receptor [2],2.6 nM
CN[C@@H](Cc1ccc(O)cc1)C(=O)NCC(=O)NCC(=O)N[C@@H](Cc1ccccc1)C(=O)N[C@@H](CC(C)C)C(=O)N[C@@H](CCCCN=C(N)N)C(=O)N[C@@H](CCCN=C(N)N)C(=O)N[C@H](CC(C)C)C(N)=O [listing 2 of 2 here],ED50,Mus musculus [7],> 8 mg/kg
CCNC(=O)[C@@H](CC(C)C)NC(=O)[C@H](CCCNC(=N)N)N(C)C(=O)[C@H](CCCNC(=N)N)NC(=O)[C@H](CC(C)C)NC(=O)[C@H](Cc1ccccc1)NC(=O)CNC(=O)CNC(=O)[C@H](Cc1ccc(O)cc1)NC,IC50,[1],7.4 nM
same,Ki,Mu-type opioid receptor [4],4.51 nM
same,IC50,Mu-type opioid receptor [2],0.3 nM
CCNC(=O)[C@@H](CC(C)C)NC(=O)[C@H](CCCN=C(N)N)N(C)C(=O)[C@H](CCCN=C(N)N)NC(=O)[C@H](CC(C)C)NC(=O)[C@H](Cc1ccccc1)NC(=O)CNC(=O)CNC(=O)[C@H](Cc1ccc(O)cc1)NC,ED50,Mus musculus [8],0.75 mg/kg
